ChEMBL document CHEMBL1130400, “Discovery of a novel, selective, and orally bioavailable class of thrombin inhibitors incorporating aminopyridyl moieties at the P1 position” (J Med Chem, 1997)

How the values were obtained:
[1] = Maximum plasma concentration after p.o. (10 mpk) administration in rats.; type: ADME, organism-based; set-up: route oral; conditions: rat, po, 10 mg/kg
Outline: (§1)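 Rats were anesthetized and fitted with catheters in the left jugular vein (dosing) and left carotid artery (sampling). Next day, conscious rats were dosed iv at 2 mpk or orally by gastric lavage at 10 mpk. Blood was drawn before dosing and at increasing times after. Plasma inhibitor levels gave concentration–time curves. F was derived by comparing dose-normalized AUCs from oral and iv dosing.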

[2] = Partition coefficient (logP); type: physicochemical; conditions: octanol/water
[3] = Maximum time of retention in plasma, after peroral (10 mpk) administration in rats.; type: ADME, organism-based; conditions: rat, po, 10 mg/kg; outline: as §1
[4] = Oral bioavailability in rat; type: ADME, organism-based; conditions: in vivo; outline: as §1
[5] = Half life in rats; type: ADME, organism-based; conditions: rat, in vivo; outline: as §1
Coagulation factor X [6] = target: T1, Coagulation factor X (Homo sapiens, UniProt P00742); assay: (§2) In vitro inhibitory activity against Coagulation factor X
Outline: (§3)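 Ki from the dependence of initial rate on inhibitor concentration. Proteinase (human FXa, or bovine trypsin) equilibrated with inhibitor, then chromogenic substrate added. p-Nitroaniline release followed as the absorbance increase at 405 nm.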

Prothrombin = Prothrombin (Homo sapiens, UniProt P00734); assay: In vitro inhibitory activity against human thrombin(IIa)
Serine protease 1 [7] = target: T2, Serine protease 1 (Bos taurus, UniProt P00760); assay: In vitro inhibitory activity against bovine trypsin; outline: as §3
T2 sequence (P00760 whole entry): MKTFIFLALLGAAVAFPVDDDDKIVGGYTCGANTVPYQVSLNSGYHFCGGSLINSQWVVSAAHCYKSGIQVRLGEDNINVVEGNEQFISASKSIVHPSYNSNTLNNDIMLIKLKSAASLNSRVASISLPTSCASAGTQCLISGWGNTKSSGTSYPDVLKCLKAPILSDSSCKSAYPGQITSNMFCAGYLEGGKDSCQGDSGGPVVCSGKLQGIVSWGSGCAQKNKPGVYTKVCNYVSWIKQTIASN

[8] = Clearance values in rats after iv administration.; type: ADME, organism-based; conditions: rat, in vivo; outline: as §1
Serine protease 1 [9] = target: T2, Serine protease 1; assay: In vitro iinhibitory activity against bovine trypsin
Outline: (§4)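 Ki values for bovine trypsin and human factor Xa came from the inhibitor-concentration dependence of the initial rate of p-nitroaniline release. Enzyme and inhibitor were equilibrated first, then chromogenic substrate was added, and the rate of absorbance increase at 405 nm was followed.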

Coagulation factor X [10] = target: T1, Coagulation factor X; assay: as §2; outline: as §4; remark: listed apart in the source
[11] = pKa was determined; type: physicochemical

T1 sequence (P00742 41-179 limits assumed): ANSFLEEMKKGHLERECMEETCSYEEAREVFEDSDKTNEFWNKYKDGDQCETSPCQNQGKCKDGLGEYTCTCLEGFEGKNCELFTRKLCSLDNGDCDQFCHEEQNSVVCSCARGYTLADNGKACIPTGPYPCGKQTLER
T1 sequence (P00742 235-488 limits assumed): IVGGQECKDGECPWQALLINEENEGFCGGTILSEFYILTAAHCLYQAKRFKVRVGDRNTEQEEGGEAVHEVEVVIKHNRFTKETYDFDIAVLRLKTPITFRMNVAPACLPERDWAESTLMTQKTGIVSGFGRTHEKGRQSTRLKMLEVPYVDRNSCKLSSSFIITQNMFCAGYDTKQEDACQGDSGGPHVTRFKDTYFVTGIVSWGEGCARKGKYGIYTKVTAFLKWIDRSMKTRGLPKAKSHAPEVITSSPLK

Row | Structure (SMILES) | Ki (Coagulation factor X [6]) | Ki (Prothrombin) | Ki (Serine protease 1 [7]) | further results
1 | Cc1cc(N)nc(C)c1CNC(=O)[C@@H]1CCCN1C(=O)[C@H](NC(=O)OC(C)(C)C)C(c1ccccc1)c1ccccc1 | 160 µM | 0.0036 µM | 2.5 µM | Cmax [1]: 610 nM; logP [2]: 1.65; Tmax [3]: 53 min; bioavailability [4]: 40%; half-life [5]: 50 min; clearance [8]: 76 mL/min/kg
2 | Cc1cc(N)nc(C)c1CNC(=O)[C@@H]1CCCN1C(=O)[C@H](NC(=O)OC(C)(C)C)C(C1CCCCC1)C1CCCCC1 | 16 µM | 0.0022 µM | 1.5 µM | 
3 | CC(C)(C)OC(=O)N[C@@H](C(=O)N1CCC[C@H]1C(=O)NCc1csc(N)n1)C(C1CCCCC1)C1CCCCC1 | > 100 µM | 0.35 µM |  | Ki (Serine protease 1 [9]): 52 µM
4 | O=C(NCc1ccncc1)[C@@H]1CCCN1C(=O)[C@@H](Cc1ccc(Cl)c(Cl)c1)NS(=O)(=O)Cc1ccccc1 | > 200 µM | 0.51 µM | 31 µM | 
5 | Nc1cc(CNC(=O)[C@@H]2CCCN2C(=O)[C@@H](Cc2ccc(Cl)c(Cl)c2)NS(=O)(=O)Cc2ccccc2)cs1 |  | 0.13 µM | 56 µM | Ki (Coagulation factor X [10]): > 100 µM
6 | Nc1nc(CNC(=O)[C@@H]2CCCN2C(=O)[C@H](N)C(c2ccccc2)c2ccccc2)cs1 | > 100 µM | 0.35 µM | 277 µM | 
7 | CC(C)(C)OC(=O)N[C@H](Cc1ccccc1)C(=O)N1CCC[C@H]1C(=O)NCc1ccc(N)cc1 | 420 µM | 3.7 µM | 233 µM | 
8 | Nc1ccc(CNC(=O)[C@@H]2CCCN2C(=O)[C@@H](Cc2ccc(Cl)c(Cl)c2)NS(=O)(=O)Cc2ccccc2)cc1 | 10 µM |  | 12 µM | Cmax [1]: 660 nM; logP [2]: > 3.68; Tmax [3]: 53 min; bioavailability [4]: 35%; half-life [5]: 20 min; pKa [11]: 4.8; clearance [8]: 71 mL/min/kg
9 | CC(C)(C)OC(=O)N[C@@H](C(=O)N1CCC[C@H]1C(=O)NCc1csc(N)n1)C(c1ccccc1)c1ccccc1 | > 100 µM | 0.9 µM | > 100 µM | 
10 | O=C(NCc1cccnc1)[C@@H]1CCCN1C(=O)[C@@H](Cc1ccc(Cl)c(Cl)c1)NS(=O)(=O)Cc1ccccc1 | 230 µM | 0.38 µM | 284 µM | 
11 | Nc1ccc(CNC(=O)[C@@H]2CCCN2C(=O)[C@@H](Cc2ccc(Cl)c(Cl)c2)NS(=O)(=O)Cc2ccccc2)cn1 | 7.6 µM | 0.003 µM | 0.43 µM | 
12 | Cc1cc(N)nc(C)c1CNC(=O)[C@@H]1CCCN1C(=O)[C@H](N)C(C1CCCCC1)C1CCCCC1 | 160 µM |  | 3 µM | 
13 | CC(C)(C)OC(=O)N[C@@H](C(=O)N1CCC[C@H]1C(=O)NCc1ccc(N)nc1)C(c1ccccc1)c1ccccc1 | > 200 µM | 0.0076 µM | 1.3 µM | 
14 | Nc1nc(CNC(=O)[C@@H]2CCCN2C(=O)[C@@H](Cc2ccc(Cl)c(Cl)c2)NS(=O)(=O)Cc2ccccc2)cs1 | > 100 µM | 0.36 µM | 767 µM | 
15 | CC(C)(C)OC(=O)N[C@@H](C(=O)N1CCC[C@H]1C(=O)NCc1ccc(N)nc1)C(C1CCCCC1)C1CCCCC1 | 4.4 µM | 0.003 µM | 0.657 µM | Cmax [1]: 1430 nM; logP [2]: > 3.35; Tmax [3]: 120 min; bioavailability [4]: 60%; half-life [5]: 35 min; pKa [11]: 6.5; clearance [8]: 27 mL/min/kg
16 | O=C(NCc1ccccc1)[C@@H]1CCCN1C(=O)[C@@H](Cc1ccc(Cl)c(Cl)c1)NS(=O)(=O)Cc1ccccc1 | 14 µM | 0.11 µM | 384 µM | 
17 | Nc1ccc(CNC(=O)[C@@H]2CCCN2C(=O)[C@H](N)C(C2CCCCC2)C2CCCCC2)cn1 | 8.3 µM | 0.00082 µM | 1.2 µM | Cmax [1]: 530 nM; logP [2]: 2.21; Tmax [3]: 26 min; bioavailability [4]: 76%; half-life [5]: 102 min; pKa [11]: 6.2; clearance [8]: > 200 mL/min/kg
18 | Cc1cc(N)nc(C)c1CNC(=O)[C@@H]1CCCN1C(=O)[C@H](N)C(c1ccccc1)c1ccccc1 | 240 µM | 0.01 µM | 8.3 µM | 
19 | Nc1nc(CNC(=O)[C@@H]2CCCN2C(=O)[C@H](N)C(C2CCCCC2)C2CCCCC2)cs1 | > 100 µM | 0.07 µM | 144 µM | 
20 | CN[C@H](Cc1ccccc1)C(=O)N1CCC[C@H]1C(=O)NC[C@H]1CC[C@H](N)CC1 | > 1000 µM |  | 11 µM | logP [2]: -1.68; bioavailability [4]: 1%; pKa [11]: 10.2
21 | Cc1cc(N)nc(C)c1CNC(=O)[C@@H]1CCCN1C(=O)[C@@H](Cc1ccc(Cl)c(Cl)c1)NS(=O)(=O)Cc1ccccc1 | 52 µM | 0.011 µM | 8.9 µM | 
22 | CC(C)(C)OC(=O)N[C@@H](C(=O)N1CCC[C@H]1C(=O)NCc1csc(N)c1)C(C1CCCCC1)C1CCCCC1 | 27 µM | 0.56 µM | 45 µM | 
23 | Nc1ccc(CNC(=O)[C@@H]2CCCN2C(=O)[C@H](N)C(c2ccccc2)c2ccccc2)cn1 | 94 µM | 0.012 µM | 5.4 µM | 
